From ChEMBL document CHEMBL4837211, “Adamantane derivatives as potential inhibitors of p37 major envelope protein and poxvirus reproduction. Design, synthesis and antiviral activity” (Eur J Med Chem, 2021)

Tests used:
[1] = (§1) Cytotoxicity against African green monkey Vero cells assessed as reduction in cell viability by neutral red dye based colorimetric analysis; conditions: chlorocebus sabaeus, Vero cells
Summary of the method: (§2)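 Vero monolayers are grown in DMEM with 5% FBS, gentamicin and amphotericin B, and assayed in the same medium with 2% serum. Each compound is tested as 8 three-fold dilutions, starting at 1, 10 or 100 µg/ml, added before 1000 pfu/well virus. After 4 days, neutral red is added for 1.5 h, cells are washed and lysed, and OD is read. CC50 and IC50 are derived from OD values.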

[2] = test system: p37 (Vaccinia virus Copenhagen); assay: Selectivity index, ratio of CC50 for African green monkey Vero cells to IC50 for inhibition of p37 in Vaccinia virus Copenhagen infected in African green monkey Vero cells; assay type: toxicity; conditions: read-out: Ratio CC50/IC50
[3] = test system: Vero; assay: as §1; conditions: chlorocebus sabaeus, vero; summary of the method: as §2
[4] = cells; assay type: cell-based; conditions: Cowpox virus, Vero, 96 h
[5] = test system: p37 (Cowpox virus Grishak); assay: Selectivity index, ratio of CC50 for African green monkey Vero cells to IC50 for inhibition of p37 in Cowpox virus Grishak infected in African green monkey Vero cells; assay type: toxicity; conditions: read-out: Ratio CC50/IC50
[6] = cells; assay type: cell-based; conditions: Ectromelia virus, Vero, 96 h
[7] = test system: p37 (Ectromelia virus K1); assay: Selectivity index, ratio of CC50 for African green monkey Vero cells to IC50 for inhibition of p37 in Ectromelia virus K1 infected in African green monkey Vero cells; assay type: toxicity; conditions: read-out: Ratio CC50/IC50

Compound	CC50 [1]	selectivity ratio [2]	CC50 [3]	IC50 [4]	selectivity ratio [5]	IC50 [6]	selectivity ratio [7]
CC12CC3CC(C)(C1)CC(C(=O)NNC(=O)c1ccc(C(F)(F)F)cc1)(C3)C2	> 254 µM	> 8.2	–	–	–	–	–
C/C(=N\NC(=O)c1ccc(C(F)(F)F)cc1)C12CC3CC(CC(C3)C1)C2	–	> 26	> 274 µM	11.9 µM	> 23	10.9 µM	> 25
O=C(NCC12CC3CC(CC(C3)C1)C2)c1ccc(C(F)(F)F)cc1	–	> 1100	> 296 µM	1.24 µM	> 239	–	–
CCC12CC3CC(C1)CC(NNC(=O)c1ccc(C(F)(F)F)cc1)(C3)C2	2.5 µM	1.5	–	–	–	–	–
O=C(NN=C1C2CC3CC(C2)CC1C3)c1ccc(C(F)(F)F)cc1	> 297 µM	> 1.5	–	–	–	–	–
O=C(NNC1C2CC3CC(C2)CC1C3)c1ccc(C(F)(F)F)cc1 (stereo not drawn)	> 296 µM	> 103	–	4.06 µM	> 72	2.5 µM	> 118
O=C(NN1C(=O)[C@@H]2[C@@H]3C=C[C@@H]([C@H]4C[C@@H]34)[C@@H]2C1=O)c1ccc(C(F)(F)F)cc1 [TECOVIRIMAT]	–	> 100000	> 266 µM	0.00532 µM	> 50000	0.00806 µM	> 33000
CCC12CC3CC(C1)CC(C(=O)NNC(=O)c1ccc(C(F)(F)F)cc1)(C3)C2	47 µM	3.75	–	–	–	–	–
O=C(NC12CC3CC(CC(C3)C1)C2)c1ccc(C(F)(F)F)cc1	–	> 2320	> 309 µM	0.928 µM	> 333	0.492 µM	> 628
CC12CC3CC(C1)CC(NC(=O)c1ccc(C(F)(F)F)cc1)(C3)C2	–	> 33	> 296 µM	15.6 µM	> 19	4.1 µM	> 72
O=C(NNC(=O)c1ccc(C(F)(F)F)cc1)NC12CC3CC(CC(C3)C1)C2	–	2.6	94.3 µM	–	–	–	–
CC12CC3CC(C)(C1)CC(NC(=O)c1ccc(C(F)(F)F)cc1)(C3)C2	–	–	20.5 µM	–	–	–	–
CCC12CC3CC(C1)CC(NC(=O)c1ccc(C(F)(F)F)cc1)(C3)C2	–	> 68	> 280 µM	11.1 µM	> 25	11.1 µM	> 25
O=C(NNC1C2CC3CC1CC(Cl)(C3)C2)c1ccc(C(F)(F)F)cc1 (stereo not drawn)	~215 µM	61	–	10.4 µM	20.7	7.8 µM	27.5
O=C(NNC(=O)C12CC3CC(CC(C3)C1)C2)c1ccc(C(F)(F)F)cc1	> 273 µM	> 255	–	4.77 µM	> 57	1 µM	> 273
O=C(NC1C2CC3CC(C2)CC1C3)c1ccc(Br)cc1 (stereo not drawn)	–	> 98	> 299 µM	11.3 µM	> 26.5	4.9 µM	> 61
CC(NNC(=O)c1ccc(C(F)(F)F)cc1)C12CC3CC(CC(C3)C1)C2 (racemic)	14 µM	27	–	–	–	–	–
O=C(NCC12CC3CC(CC(C3)C1)C2)c1ccc(Br)cc1	–	28	238 µM	–	–	1.75 µM	136
O=C(NC1C2CC3CC(C2)CC1C3)c1ccc(C(F)(F)F)cc1 (stereo not drawn)	–	> 1430	> 309 µM	0.96 µM	> 321	0.569 µM	> 543
O=C(NNC12CC3CC(CC(C3)C1)C2)c1ccc(C(F)(F)F)cc1	2.8 µM	–	–	–	–	–	–
CN(C(=O)c1ccc(C(F)(F)F)cc1)C12CC3CC(CC(C3)C1)C2	–	> 61	> 296 µM	32.9 µM	> 9	6.17 µM	> 48
